In ChEMBL document CHEMBL1275598, “In vitro activity of ceftaroline against community-associated methicillin-resistant, vancomycin-intermediate, vancomycin-resistant, and daptomycin-nonsusceptible Staphylococcus aureus isolates” (2010):
≈ marks a conversion by molar mass, not a printed value.

How the values were obtained:
Type in all cases: functional
Staphylococcus aureus [1] = test: Antimicrobial activity against vancomycin resistant Staphylococcus aureus VRS-10 expressing SCCmec type 2 element by microdilution method
Outline: (§1)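 Broth microdilution per CLSI in cation-adjusted Mueller-Hinton broth. Antibiotic powders were reconstituted per CLSI. The MIC was read visually as the lowest drug concentration with no visible growth. S. aureus ATCC 29213 and E. faecalis ATCC 29212 served as control strains. VISA and VRSA isolates came from the NARSA program.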

Staphylococcus aureus [2] = test: Antimicrobial activity against community-acquired methicillin-resistant Staphylococcus aureus by microdilution method
Outline: (§2)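 MIC by broth microdilution in cation-adjusted Mueller-Hinton broth, following CLSI guidelines; antibiotic powders reconstituted per CLSI. Read visually as the lowest drug concentration well with no visible growth. S. aureus ATCC 29213 and E. faecalis ATCC 29212 served as control strains. CA-MRSA: hospital patients culture-positive within 48 h of admission. DNSSA: patient blood isolates. VISA: obtained from the NARSA program.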

Staphylococcus aureus [3] = test: Antimicrobial activity against community-acquired methicillin-resistant Staphylococcus aureus assessed as susceptible isolates by microdilution method
Outline: (§3)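 MICs by CLSI broth microdilution in cation-adjusted Mueller-Hinton broth, read visually as the lowest concentration with no visible growth. Percentages of susceptible or resistant isolates assigned using CLSI breakpoints. Isolates: CA-MRSA (n = 92, positive within 48 h of admission) and DNSSA (n = 7, blood).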

Staphylococcus aureus [4] = test: Antimicrobial activity against community-acquired methicillin-resistant Staphylococcus aureus assessed as resistant isolates by microdilution method; outline: as §3
Staphylococcus aureus [5] = test: Bactericidal activity against vancomycin-resistant Staphylococcus aureus assessed as antibiotic concentration that reduced the number of viable cells by =>99.9% by colony count method; settings: Staphylococcus aureus
Outline: (§4)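 MBC per CLSI following microdilution in cation-adjusted Mueller-Hinton broth. Defined as the concentration giving ≥99.9% reduction in viable cells, judged from colony counts of the growth control well against Pearson rejection-value tables. CA-MRSA isolates were hospital patients' isolates with positive MRSA culture within 48 h of admission.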

Staphylococcus aureus [6] = test: Bactericidal activity against community-acquired methicillin-resistant Staphylococcus aureus assessed as antibiotic concentration that reduced the number of viable cells by =>99.9% by colony count method; outline: as §4
Staphylococcus aureus [7] = test: Antimicrobial activity against vancomycin-intermediate Staphylococcus aureus by microdilution method; outline: as §1
Staphylococcus aureus [8] = test: Antimicrobial activity against vancomycin-intermediate Staphylococcus aureus assessed as susceptible isolates by microdilution method
Outline: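 CLSI broth microdilution in cation-adjusted Mueller-Hinton broth. MIC is the lowest concentration well with no visible growth, read by eye. Isolates were classed susceptible from CLSI breakpoints. S. aureus ATCC 29213 and E. faecalis ATCC 29212 were used as MIC control strains.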

Staphylococcus aureus [9] = test: Antimicrobial activity against vancomycin-intermediate Staphylococcus aureus assessed as resistant isolates by microdilution method
Outline: (§5)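 CLSI broth microdilution MICs in cation-adjusted Mueller-Hinton broth, read visually as the lowest concentration with no visible growth. Percent of isolates classed susceptible or resistant was assigned using CLSI breakpoints.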

Staphylococcus aureus [10] = test: Antimicrobial activity against vancomycin-resistant Staphylococcus aureus assessed as resistant isolates by microdilution method; outline: as §5
Staphylococcus aureus [11] = test: Bactericidal activity against vancomycin-intermediate Staphylococcus aureus assessed as antibiotic concentration that reduced the number of viable cells by =>99.9% by colony count method
Outline: (§6)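 MBC per CLSI guidelines. It was taken as the antibiotic concentration giving ≥99.9% reduction in viable cells, based on colony counts from the growth control well and rejection values from Pearson's tables.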

Staphylococcus aureus [12] = test: Antimicrobial activity against daptomycin-nonsusceptible Staphylococcus aureus by microdilution method; settings: Staphylococcus aureus; outline: as §2
Staphylococcus aureus [13] = test: Antimicrobial activity against daptomycin-nonsusceptible Staphylococcus aureus assessed as susceptible isolates by microdilution method; outline: as §3
Staphylococcus aureus [14] = test: Antimicrobial activity against daptomycin-nonsusceptible Staphylococcus aureus assessed as resistant isolates by microdilution method; outline: as §3
Staphylococcus aureus [15] = test: Antimicrobial activity against vancomycin-resistant Staphylococcus aureus by microdilution method; outline: as §1
Staphylococcus aureus [16] = test: Antimicrobial activity against vancomycin-resistant Staphylococcus aureus assessed as susceptible isolates by microdilution method; outline: as §5
Staphylococcus aureus [17] = test: Bactericidal activity against daptomycin-nonsusceptible Staphylococcus aureus assessed as antibiotic concentration that reduced the number of viable cells by =>99.9% by colony count method; outline: as §6
Staphylococcus aureus [18] = test: Antimicrobial activity against vancomycin intermediate Staphylococcus aureus NRS-3 expressing SCCmec type 2 element by microdilution method; outline: as §2
Staphylococcus aureus [19] = test: Antimicrobial activity against vancomycin intermediate Staphylococcus aureus NRS-4 expressing SCCmec type 2 element by microdilution method; outline: as §2
Staphylococcus aureus [20] = test: Antimicrobial activity against vancomycin intermediate Staphylococcus aureus NRS-17 expressing SCCmec type 2 element by microdilution method; outline: as §2
Staphylococcus aureus [21] = test: Antimicrobial activity against vancomycin intermediate Staphylococcus aureus NRS-18 expressing SCCmec type 2 element by microdilution method; outline: as §2
Staphylococcus aureus [22] = test: Antimicrobial activity against vancomycin intermediate Staphylococcus aureus NRS-19 expressing SCCmec type 2 element by microdilution method; outline: as §2
Staphylococcus aureus [23] = test: Antimicrobial activity against vancomycin intermediate Staphylococcus aureus NRS-22 expressing SCCmec type 2 element by microdilution method; outline: as §2
Staphylococcus aureus [24] = test: Antimicrobial activity against vancomycin intermediate Staphylococcus aureus NRS-23 expressing SCCmec type 2 element by microdilution method; outline: as §2
Staphylococcus aureus [25] = test: Antimicrobial activity against vancomycin intermediate Staphylococcus aureus NRS-24 expressing SCCmec type 2 element by microdilution method; outline: as §2
Staphylococcus aureus [26] = test: Antimicrobial activity against vancomycin intermediate Staphylococcus aureus NRS-26 expressing SCCmec type 2 element by microdilution method; outline: as §2
Staphylococcus aureus [27] = test: Antimicrobial activity against vancomycin intermediate Staphylococcus aureus NRS-27 expressing SCCmec type 2 element by microdilution method; outline: as §2
Staphylococcus aureus [28] = test: Antimicrobial activity against vancomycin intermediate Staphylococcus aureus NRS-51 expressing SCCmec type 2 element by microdilution method; outline: as §2
Staphylococcus aureus [29] = test: Antimicrobial activity against vancomycin intermediate Staphylococcus aureus NRS-68 expressing SCCmec type 2 element by microdilution method; outline: as §2
Staphylococcus aureus [30] = test: Antimicrobial activity against vancomycin intermediate Staphylococcus aureus NRS-73 expressing SCCmec type 4d element by microdilution method; outline: as §2
Staphylococcus aureus [31] = test: Antimicrobial activity against vancomycin intermediate Staphylococcus aureus NRS-74 expressing SCCmec type 2 element by microdilution method; outline: as §2
Staphylococcus aureus [32] = test: Antimicrobial activity against vancomycin intermediate Staphylococcus aureus NRS-76 expressing SCCmec type 2 element by microdilution method; outline: as §1
Staphylococcus aureus [33] = test: Antimicrobial activity against vancomycin intermediate Staphylococcus aureus NRS-118 expressing SCCmec type 1 element by microdilution method; outline: as §2
Staphylococcus aureus [34] = test: Antimicrobial activity against vancomycin intermediate Staphylococcus aureus NRS-126 expressing SCCmec type 2 element by microdilution method; outline: as §2
Staphylococcus aureus [35] = test: Antimicrobial activity against vancomycin intermediate Staphylococcus aureus NRS-402 expressing SCCmec type 2 element by microdilution method; outline: as §2
Staphylococcus aureus [36] = test: Antimicrobial activity against vancomycin intermediate Staphylococcus aureus NRS-403 expressing SCCmec type 2 element by microdilution method; outline: as §2
Staphylococcus aureus [37] = test: Antimicrobial activity against vancomycin intermediate Staphylococcus aureus NRS-404 expressing SCCmec type 2 element by microdilution method; outline: as §2
Staphylococcus aureus [38] = test: Antimicrobial activity against vancomycin resistant Staphylococcus aureus VRS-1 expressing SCCmec type 2 element by microdilution method; outline: as §1
Staphylococcus aureus [39] = test: Antimicrobial activity against vancomycin resistant Staphylococcus aureus VRS-2 expressing SCCmec type 2 element by microdilution method; outline: as §1
Staphylococcus aureus [40] = test: Antimicrobial activity against vancomycin resistant Staphylococcus aureus VRS-3 expressing SCCmec type 4 element by microdilution method; outline: as §1
Staphylococcus aureus [41] = test: Antimicrobial activity against vancomycin resistant Staphylococcus aureus VRS-4 expressing SCCmec type 4 element by microdilution method; outline: as §1
Staphylococcus aureus [42] = test: Antimicrobial activity against vancomycin resistant Staphylococcus aureus VRS-5 expressing SCCmec type 2 element by microdilution method; outline: as §1
Staphylococcus aureus [43] = test: Antimicrobial activity against vancomycin resistant Staphylococcus aureus VRS-6 expressing SCCmec type 2 element by microdilution method; outline: as §1
Staphylococcus aureus [44] = test: Antimicrobial activity against vancomycin resistant Staphylococcus aureus VRS-7 expressing SCCmec element by microdilution method; outline: as §1
Staphylococcus aureus [45] = test: Antimicrobial activity against vancomycin resistant Staphylococcus aureus VRS-8 expressing SCCmec element by microdilution method; outline: as §1
Staphylococcus aureus [46] = test: Antimicrobial activity against vancomycin resistant Staphylococcus aureus VRS-9 expressing SCCmec type 2 element by microdilution method; outline: as §1

SMILES: CCC[C@@H]1C[C@@H](C(=O)N[C@@H]([C@H]2O[C@H](SC)[C@H](O)[C@@H](O)[C@H]2O)[C@H](C)Cl)N(C)C1 [CLINDAMYCIN]
- MIC (Staphylococcus aureus [1]): > 64 µg/mL
- MIC50 (Staphylococcus aureus [2]): 0.12 µg/mL (≈ 0.282 µM)
- MIC90 (Staphylococcus aureus [2]): > 64 µg/mL
- Activity (Staphylococcus aureus [3]): 64%
- Activity (Staphylococcus aureus [4]): 36%
- MBC (Staphylococcus aureus [5]): > 64 µg/mL
- MBC50 (Staphylococcus aureus [6]): 8 µg/mL (≈ 18.8 µM)
- MBC (Staphylococcus aureus [6]; Staphylococcus aureus): > 1 µg/mL
- MIC50 (Staphylococcus aureus [7]): > 64 µg/mL
- MIC90 (Staphylococcus aureus [7]): > 64 µg/mL
- Activity (Staphylococcus aureus [8]): 17%
- Activity (Staphylococcus aureus [9]): 83%
- Activity (Staphylococcus aureus [10]): 100%
- MBC50 (Staphylococcus aureus [11]): >64 µg/mL
- MBC90 (Staphylococcus aureus [11]): >64 µg/mL
- MBC (Staphylococcus aureus [11]; Staphylococcus aureus): > 0.12 µg/mL
- MIC50 (Staphylococcus aureus [12]): > 64 µg/mL
- Activity (Staphylococcus aureus [13]): 14%
- Activity (Staphylococcus aureus [14]): 86%
- MIC (Staphylococcus aureus [15]): > 64 µg/mL
- MIC50 (Staphylococcus aureus [15]): > 64 µg/mL
- MIC90 (Staphylococcus aureus [15]): > 64 µg/mL
- Activity (Staphylococcus aureus [16]): 0%
- MBC50 (Staphylococcus aureus [17]): >64 µg/mL
- MIC (Staphylococcus aureus [18]): > 64 µg/mL
- MIC (Staphylococcus aureus [19]): > 64 µg/mL
- MIC (Staphylococcus aureus [20]): 0.06 µg/mL (≈ 0.141 µM)
- MIC (Staphylococcus aureus [21]): > 64 µg/mL
- MIC (Staphylococcus aureus [22]): > 64 µg/mL
- MIC (Staphylococcus aureus [23]): > 64 µg/mL
- MIC (Staphylococcus aureus [24]): > 64 µg/mL
- MIC (Staphylococcus aureus [25]): > 64 µg/mL
- MIC (Staphylococcus aureus [26]): > 64 µg/mL
- MIC (Staphylococcus aureus [27]): > 64 µg/mL
- MIC (Staphylococcus aureus [28]): > 64 µg/mL
- MIC (Staphylococcus aureus [29]): > 64 µg/mL
- MIC (Staphylococcus aureus [30]): 0.06 µg/mL (≈ 0.141 µM)
- MIC (Staphylococcus aureus [31]): > 64 µg/mL
- MIC (Staphylococcus aureus [32]): 0.06 µg/mL (≈ 0.141 µM)
- MIC (Staphylococcus aureus [33]): > 64 µg/mL
- MIC (Staphylococcus aureus [34]): > 64 µg/mL
- MIC (Staphylococcus aureus [35]): > 64 µg/mL
- MIC (Staphylococcus aureus [36]): > 64 µg/mL
- MIC (Staphylococcus aureus [37]): 0.06 µg/mL (≈ 0.141 µM)
- MIC (Staphylococcus aureus [38]): > 64 µg/mL
- MIC (Staphylococcus aureus [39]): > 64 µg/mL
- MIC (Staphylococcus aureus [40]): > 64 µg/mL
- MIC (Staphylococcus aureus [41]): > 64 µg/mL
- MIC (Staphylococcus aureus [42]): > 64 µg/mL
- MIC (Staphylococcus aureus [43]): > 64 µg/mL
- MIC (Staphylococcus aureus [44]): > 64 µg/mL
- MIC (Staphylococcus aureus [45]): > 64 µg/mL
- MIC (Staphylococcus aureus [46]): > 64 µg/mL
